Screening data: PubChem BioAssay, several laboratories
Vif inh – blocks HIV Vif function. HEK293T cells, Vif self-association by quenched fluorescence, imaging, 24 h. inhibition, % at 7.49 µM. actives 0.35% (n = 340,000); in the data active = inhibition above about 50%, passing the limit was not always enough; inconclusive = no clear call, values can overlap the other calls; inactive = below about 31%
Rce1 inh – yeast Ras-converting enzyme inhibition | calls only | actives 0.27% (n = 290,000) | AID 2563 | yeast membranes, quenched prenylated peptide cleavage fluorescence | Q03530;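 active = fall in fluorescence gain of 50% or more versus controls, with final raw signal at or below 3038400; inconclusive = same 50% fall but final raw signal above 3038400; inactive = fall in fluorescence gain under 50%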;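 note: plate controls were neutral control wells for no effect and wells lacking membranes for full effect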
Runt-CBFb FRET – blocks binding of human RUNX1 Runt domain to CBFb. Q01196+Q13951. Cerulean-Runt/Venus-CBFb FRET ratio 530/480, 1 h. inhibition, % at 20 µM. actives 0.46% (n = 220,000);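 active = inhibition over about 50% at 20 µM in the single-dose screen, limit read from the data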;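 note: 0% = DMSO wells and 100% = excess unlabeled CBFb competitor control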
Target sequence (Q01196 whole entry, looked up, the tested form may be a part): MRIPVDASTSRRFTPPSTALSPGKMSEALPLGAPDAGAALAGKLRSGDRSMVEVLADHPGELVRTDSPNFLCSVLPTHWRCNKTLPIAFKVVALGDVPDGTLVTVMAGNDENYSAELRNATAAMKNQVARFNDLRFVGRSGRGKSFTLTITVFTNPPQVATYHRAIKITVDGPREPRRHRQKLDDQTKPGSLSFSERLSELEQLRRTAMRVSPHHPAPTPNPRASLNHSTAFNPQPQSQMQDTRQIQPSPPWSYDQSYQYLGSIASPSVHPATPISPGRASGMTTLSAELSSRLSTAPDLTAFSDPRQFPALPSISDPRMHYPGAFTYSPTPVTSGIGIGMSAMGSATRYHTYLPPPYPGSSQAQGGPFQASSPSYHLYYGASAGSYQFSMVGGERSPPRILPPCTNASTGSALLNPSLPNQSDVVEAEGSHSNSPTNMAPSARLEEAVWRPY
Target sequence (Q13951 whole entry, looked up, the tested form may be a part): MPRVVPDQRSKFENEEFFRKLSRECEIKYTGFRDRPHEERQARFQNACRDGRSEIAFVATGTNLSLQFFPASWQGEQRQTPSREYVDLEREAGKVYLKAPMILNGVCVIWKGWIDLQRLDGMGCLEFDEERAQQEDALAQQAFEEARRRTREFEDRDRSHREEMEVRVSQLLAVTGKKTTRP
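Schedule: protein complex preformed 1 h, compound exposure 1 h, room temperature, dark; test system: Cerulean-labeled Runt domain protein; amount: 100 nM per protein; buffer or medium: Tris 50 mM pH 7.5, KCl, K2SO4, 0.01% BSA; read-out: loss of energy transfer signal; detection: FRET fluorescence; controls: 5 µM unlabeled CBFb as full-inhibition high control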
Runt-SMMHC FRET – blocks binding of human RUNX1 Runt domain to CBFb-SMMHC. AID 1434. Cerulean-Runt/Venus-CBFb-SMMHC FRET ratio 530/480, 1 h. inhibition, % at 20 µM. actives 0.74% (n = 220,000);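 active = mean inhibition across duplicate retests at 20 µM reaching about 50%, limit read from the data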;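 note: 0% = DMSO wells and 100% = wells with excess untagged CBFb-SMMHC; inhibitors lower the FRET ratio by blocking Runt binding to CBFb-SMMHC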
RanGTP-Impb inh – inhibitors of RanGTP-importin-beta interaction, primary screen, biochemical, FRET, CFP-Ran, YFP-importin-beta, homogeneous; cell-free CFP-Ran/YFP-importin-beta FRET ratio; inhibition, % (no concentration beside the values); actives 1.1% (n = 300,000);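 active = more than half of the replicate wells show a fall in the fluorescence ratio signal beyond about 16%, limit read from the data, passing the limit was not always enough; inconclusive = exactly half of the replicate wells pass the set limit; inactive = fewer than half of replicates pass the limit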;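 note: 0% = DMSO wells and 100% = Ran loaded with GDP instead of GTP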
YIC counter – counter-screen YIC FRET for RanGTP-importin-beta inhibitors; IC50, µM; Purified YIC probe, intramolecular FRET ratio YFP/CFP; shares compounds with RanGTP-Impb inh; actives 40% (n = 1,000);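 active = fitted half-maximal inhibitory concentration no more than tenfold above the top dose tested; inconclusive = flat fit with 30 to 70% activity, or poor fit; inactive = half-maximal concentration beyond tenfold above the top dose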
* hit, by the source's call; i = inactive; ? = inconclusive; . = no result given; + = active, no number. Sampled rows, rich in hits. Any-hit rate of the full collection: about 1.7%.

SMILES	Vif inh	Rce1 inh	Runt-CBFb FRET	Runt-SMMHC FRET	RanGTP-Impb inh	YIC counter
N#Cc1c2c(c(NCc3cccnc3)n3c1nc1ccccc13)CCC2	-8	i	23	.	?	.
COc1ccc(-c2nc(NC(=O)c3n[nH]c(=O)c4ccccc34)sc2C)cc1	-10	i	-14	-33	22*	>50
Cc1cc(C)c(C2=CC(c3ccccc3)n3ncnc3N2)cc1C (stereo unspecified)	.	i	.	.	18*	30*
Cc1ccccc1-n1c(=O)cc(N2CCC3(CC2)OCCO3)[nH]c1=O	-3	i	-1	1	33*	>50
Cc1ccc(/C=C2/NC(=O)N(Cc3ccc(Br)cc3)C2=O)o1	1	i	13	35	5	.
O=C(CCn1c(=O)oc2ccccc21)Nc1cccc(Br)c1	-7	i	.	.	2	.
NS(=O)(=O)c1ccc(CCNC(=O)C2CCN(S(=O)(=O)c3ccc(Br)s3)CC2)cc1	-1	i	-1	3	24*	>50
COc1ccc(-c2ccc(CN3C(C(C)C)C(=O)N(Cc4cn(Cc5ccco5)nn4)CCS3(=O)=O)cc2)cn1 (stereo unspecified)	-26	.	.	.	.	.
COC(=O)c1sccc1NC(=O)c1csc(C)c1	-6	i	-1	6	19*	>50
Nc1nonc1-n1nnc(C(=O)N/N=C/c2ccccc2)c1CSc1ccc(Cl)cc1	-1	+	1	-4	17*	>50
Oc1ccc(/C=N/Nc2ccc3ccccc3c2)c(O)c1	-2	i	15	33	16*	>50
COc1ccc(C(=O)Nc2cc(OC)c(Cl)cc2OC)cc1	3	i	-1	-2	-1	.
Cn1c(=O)c2c(ncn2CCOc2ccc(F)cc2)n(C)c1=O	-11	i	.	.	16*	>50
CC(=O)N1CCC(N(CCN2CCOCC2)C(=O)Nc2ccc(Cl)c(Cl)c2)CC1	3	i	.	.	19*	>50
O=C(CCCCn1c(=O)[nH]c2ccccc2c1=O)N1CCN(c2cccc(C(F)(F)F)c2)CC1	.	i	-4	-6	5	.
CCOc1ccc(NC(=O)CN2C(=O)COc3ccc(Cl)cc32)cc1	-5	i	3	1	18*	>50
COCCNC(=S)N1CCCN(c2nc3cc(C)ccc3cc2C#N)CC1	-9	i	.	.	18*	31*
Cc1ccc(C(=O)COC(=O)[C@@H](NC(=O)c2ccco2)C(C)C)s1	-3	.	.	.	.	.
CCn1c(=O)cc(N2CCOCC2)[nH]c1=O	1	i	-1	-2	24*	>50
O=C(O)C1C2CCC(C2)C1C(=O)NCCc1ccc(F)cc1 (stereo unspecified)	0	i	.	.	21*	>50
CCCCc1cc(=O)oc2cc(OC(C)C(=O)NCc3ccccn3)c(Cl)cc12 (stereo unspecified)	-8	i	.	.	-1	.
[NH-]c1ncnc2c1N=C[N+]2=CC=CCO	-4	i	1	-1	5	.
CCCc1noc(-c2cccc([N+](=O)[O-])c2)n1	0	i	0	2	24*	>50
CCOC(=O)N1CCC(NC(=O)c2ccc3c(c2)N(Cc2ccccc2)CCS3)CC1	-4	i	1	-1	2	.
COc1ccc(C(=O)Nc2cccc3c2CCCC3)c(OC)c1	-16	i	.	.	3	.
SMILES	Vif inh	Rce1 inh	Runt-CBFb FRET	Runt-SMMHC FRET	RanGTP-Impb inh	YIC counter
COc1ccc(NS(=O)(=O)c2cc(NC(=O)c3cccs3)ccc2N2CCOCC2)cc1	1	i	0	-4	16*	>50
S=c1[nH]c2ccc3ccccc3c2[nH]1	-4	i	-15	7	17*	>50
Cc1sc2nc(SCC(=O)NCc3ccco3)n(-c3ccccc3)c(=O)c2c1C	-1	i	-2	-2	23*	>50
Cc1oc2cc(O)ccc2c(=O)c1-c1nncn1-c1ccccc1	2	i	32	93*	37*	14*
Cc1cc(NC(=O)c2sc3ccccc3c2O)no1	-7	i	.	.	17*	?
COC(=O)c1cc(C(=O)OC)[nH]n1	4	i	2	-3	20*	>50
O=C(CN1C(=O)NC2(CCCC2)C1=O)Nc1nc2c(F)cc(F)cc2s1	-7	i	.	.	20*	>50
Cc1ccc(-n2ncc(-c3n[nH]c(=S)o3)c2N)cc1C	4	.	.	.	.	.
N#C/C(=C\c1c(Cl)cccc1Cl)c1nc2ccccc2[nH]1	-3	i	1	-2	8	.
CC(C)(C)NC(=O)CN1CCCN(C(=O)c2cccc(S(=O)(=O)N3CCc4ccccc43)c2)CC1	-1	.	.	.	.	.
Cn1c(=O)cc(N2CCCCC2)[nH]c1=O	-10	i	-3	-1	19*	>50
Cc1ccc2nc(N3CCN(C(=O)c4ccc(F)cc4)CC3)c(C#N)cc2c1	4	i	.	.	22*	25*
Cc1cccc(NC(=S)N2CCCCC2c2cccnc2)c1C (stereo unspecified)	0	i	1	-1	3	.
CCC(=O)c1ccc(OC(C)C(=O)NC2(C#N)CCCCC2)cc1 (stereo unspecified)	4	i	2	2	?	.
Cn1cnc([N+](=O)[O-])c1Sc1nc(N)nc2c1ncn2C1CC(O)C(CO)O1 (stereo unspecified)	8	.	.	.	.	.
CCCC[C@H]1C2=C3[C@@H](CC(C(=O)OC)=C[C@@H](C(=O)OC)[C@H]3C(C)(C)C2=O)n2c(=O)n(-c3ccccc3)c(=O)n21	-5	i	.	.	-3	.
O=C1NC(=O)C(c2cccs2)(c2cccs2)N1	13	.	.	.	3	.
CC(NC(=O)/C(C#N)=C/c1ccc(N2CCOCC2)cc1)c1ccccc1 (stereo unspecified)	-9	.	.	.	31*	11*
Cc1nc2[nH]c(=O)c3c(n2n1)NC1=C(C(=O)CC(C)(C)C1)C3c1ccccc1 (stereo unspecified)	2	i	78*	136*	49*	4.3*
Cc1cc(NC(=O)c2c(F)c(F)c(F)c(F)c2F)no1	7	i	-2	-2	23*	>50
CCOC(=O)C1(Cc2ccccc2Cl)CCN(C(=O)CN2CCOC2=O)CC1	12	i	1	1	2	.
CN1CCN(CC(=O)Nc2cc(N(C)C)nc3ccccc23)CC1	0	i	0	0	1	.
CNc1cc(F)nc(F)n1	-18	i	14	36	27*	22*
COc1ccccc1CN1CCc2c([nH]c3ccccc23)C1	-4	i	.	.	-7	.
COc1ccc(OC)c(C2C(C#N)=C(N)Oc3cc(C)[nH]c(=O)c32)c1 (stereo unspecified)	3	i	3	-9	-3	.
COc1cc(NCc2ccccc2)c2ncn(C(C)C)c2c1	-13	.	.	.	.	.
CCC(=O)Nc1ccc(C(=O)CN2C(=O)NC3(CCCCCC3)C2=O)cc1	-1	.	.	.	.	.
CCOC(=O)c1cc(-c2csc(Nc3ccccc3Cl)n2)on1	-5	i	-3	1	-2	.
Nc1c(C(=O)Nc2ccccc2)c2nc3ccccc3nc2n1CCCN1CCOCC1	1	i	10	11	28*	30*
CC(C)(C)CC(C)(C)NC(=S)Nc1ccc2nc(-c3ccccn3)c(-c3ccccn3)nc2c1	?	i	-34	-44	-26	.
